Laboratory results taken from ChEMBL document CHEMBL1140964, “1,8-Naphthyridines VII. New substituted 5-amino[1,2,4]triazolo[4,3-a][1,8]naphthyridine-6-carboxamides and their isosteric analogues, exhibiting notable anti-inflammatory and/or analgesic activities, but no acute gastrolesivity” (Eur J Med Chem, 2008).

Experiments:
Mus musculus [1] = test: Antinociceptive activity in Swiss mouse assessed as inhibition of acetic acid-induced writhing response at 200 mg/kg, po dose administered 1 hr before acetic acid challenge measured for 30 mins; type: functional
Mus musculus [2] = test: Antinociceptive activity in Swiss mouse assessed as inhibition of acetic acid-induced writhing response at 100 mg/kg, po dose administered 1 hr before acetic acid challenge measured for 30 mins; type: functional
How it was run: (§1)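 Swiss mice (25–35 g, either sex), fasted overnight, received compound orally in 0.5% methylcellulose or vehicle, with 8–10 per group. Testing started at 100 mg/kg with successive twofold dose reductions. Writhes were counted for 30 min after acetic acid injection. Percent inhibition of the writhing response was calculated versus vehicle controls (Student's t-test).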

Mus musculus [3] = test: Antinociceptive activity in Swiss mouse assessed as inhibition of acetic acid-induced writhing response at 50 mg/kg, po dose administered 1 hr before acetic acid challenge measured for 30 mins; type: functional; how it was run: as §1
Mus musculus [4] = test: Antinociceptive activity in Swiss mouse assessed as inhibition of acetic acid-induced writhing response at 25 mg/kg, po dose administered 1 hr before acetic acid challenge measured for 30 mins; type: functional; how it was run: as §1
Mus musculus [5] = test: Antinociceptive activity in Swiss mouse assessed as inhibition of acetic acid-induced writhing response at 12.5 mg/kg, po dose administered 1 hr before acetic acid challenge measured for 30 mins; type: functional; how it was run: as §1
Mus musculus [6] = test: Antinociceptive activity in Swiss mouse assessed as inhibition of acetic acid-induced writhing response at 6.25 mg/kg, po dose administered 1 hr before acetic acid challenge measured for 30 mins; type: functional; how it was run: as §1
Mus musculus [7] = test: Antinociceptive activity in Swiss mouse assessed as inhibition of acetic acid-induced writhing response at 3.12 mg/kg, po dose administered 1 hr before acetic acid challenge measured for 30 mins; type: functional
Mus musculus [8] = test: Antinociceptive activity in Swiss mouse assessed as inhibition of acetic acid-induced writhing response at 1.6 mg/kg, po dose administered 1 hr before acetic acid challenge measured for 30 mins; type: functional
Mus musculus [9] = test: Antinociceptive activity in Swiss mouse assessed as inhibition of acetic acid-induced writhing response at 0.8 mg/kg, po dose administered 1 hr before acetic acid challenge measured for 30 mins; type: functional
Rattus norvegicus [10] = test: Antiinflammatory activity against carrageenan-induced paw edema in Wistar rat at 200 mg/kg, po dose administered 1 hr before carrageenan challenge assessed after 3 hrs; type: functional
Rattus norvegicus [11] = test: Antiinflammatory activity against carrageenan-induced paw edema in Wistar rat at 100 mg/kg, po dose administered 1 hr before carrageenan challenge assessed after 3 hrs; type: functional
How it was run: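 Wistar rats (250–300 g, either sex), fasted overnight, dosed by oral gavage with the compound suspended in 0.5% methylcellulose. Controls received vehicle alone, with 8–10 animals per group. Dosing started at 100 mg/kg and was halved stepwise. Carrageenan (1%, 0.1 mL) was injected subplantar 1 h post-dose. Paw volume was measured by plethysmometer immediately and at 3 h, and % inhibition of swelling was calculated versus controls (Student's t-test).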

Mus musculus [12] = test: Sedative activity in Swiss mouse assessed as inhibition of spontaneous locomotor activity at 100 mg/kg, po dose measured for every 5 mins during 60 to 90 mins; type: organism-based; parameters: dose 100 mg/kg, route oral
How it was run: (§2)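 Fasted Swiss mice (25–35 g, either sex) were given compound orally in 0.5% methylcellulose or vehicle. Each mouse was placed alone in a photobeam-type activity cage, with counts recorded every 5 min for 90 min. Pulses from the final 30 min were scored, with testing run 9:00–13:00. Percent inhibition was calculated versus controls (Student's t-test).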

Mus musculus [13] = test: Sedative activity in Swiss mouse assessed as inhibition on spontaneous locomotor activity at 25 mg/kg, po measured for every 5 mins during 60 to 90 mins; type: functional, organism-based; parameters: dose 25 mg/kg, route oral; how it was run: as §2
Mus musculus [14] = test: Sedative activity in Swiss mouse assessed as inhibition on spontaneous locomotor activity at 12.5 mg/kg, po dose measured for every 5 mins during 60 to 90 mins; type: ADME, organism-based; parameters: dose 12.5 mg/kg, route oral; how it was run: as §2
Mus musculus [15] = test: Sedative activity in Swiss mouse assessed as inhibition on spontaneous locomotor activity at 6.25 mg/kg, po measured for every 5 mins during 60 to 90 mins; type: ADME, organism-based; parameters: dose 6.25 mg/kg, route oral; how it was run: as §2
Rattus norvegicus [16] = test: Acute gastrolesivity in Wistar rat assessed as appearance of gastric lesions at 200 mg/kg, po after 5 hrs; type: toxicity, organism-based, Stomach; parameters: dose 200 mg/kg, route oral; details: in vivo
How it was run: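 Wistar rats (250–300 g, either sex), fasted overnight, given the compound orally at 200 mg kg-1 as a suspension in 0.5% methylcellulose by gavage (1 mL/100 g); 8 rats per compound. Stomachs were fixed in 2% formalin, opened along the greater curvature, and examined under a stereomicroscope by a blinded observer. The result is the number of rats with gastric damage over the number treated.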

Rattus norvegicus [17] = test: Antiinflammatory activity against carrageenan-induced paw edema in Wistar rat at 10 mg/kg, po dose administered 1 hr before carrageenan challenge assessed after 3 hrs; type: functional
Mus musculus [18] = organism: Mus musculus; test: animal or person; details: Swiss, po, read-out: INH

With `CCN(CC)C(=O)c1c(N2CCN(C)CC2)c2cccnc2n2c(C(C)C)nnc12` the inhibition in vivo at 200 mg/kg (Mus musculus [1]) was 86%, the inhibition in vivo at 100 mg/kg (Mus musculus [2]) was 88% and the inhibition in vivo at 50 mg/kg (Mus musculus [3]) was 85%. It also gave an inhibition in vivo at 25 mg/kg (Mus musculus [4]) of 90%, an inhibition in vivo at 12.5 mg/kg (Mus musculus [5]) of 92% and an inhibition in vivo at 6.25 mg/kg (Mus musculus [6]) of 83%. For the same molecule, the inhibition in vivo at 3.12 mg/kg (Mus musculus [7]) was 85%, the inhibition in vivo at 1.6 mg/kg (Mus musculus [8]) was 39% and the inhibition in vivo at 0.8 mg/kg (Mus musculus [9]) was 3%. It also gave an inhibition in vivo at 200 mg/kg (Rattus norvegicus [10]) of 34%, an inhibition in vivo at 100 mg/kg (Rattus norvegicus [11]) of 23% and an inhibition at 100 mg/kg (Mus musculus [12]) of 94%. For the same molecule, the inhibition at 25 mg/kg (Mus musculus [13]) was 99%, the inhibition at 12.5 mg/kg (Mus musculus [14]) was 74% and the inhibition at 6.25 mg/kg (Mus musculus [15]) was 19%. The Activity (Rattus norvegicus [16]) was “Non-toxic”.

In the case of `COc1ccc2c(c1)c(CC(=O)O)c(C)n2C(=O)c1ccc(Cl)cc1` [INDOMETHACIN], the inhibition in vivo at 10 mg/kg (Rattus norvegicus [17]) is reported as 51% and the inhibition in vivo at 10 mg/kg (Mus musculus [18]) is reported as 84%.
